# TPT1 inh – inhibitors of Candida albicans tRNA 2'-phosphotransferase TPT1 | recombinant caTPT1, FP RNA substrate dephosphorylation | inhibition, % at 5 µM | 300,000 compounds, 0.81% hits;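 active means inhibition above the mean of all tested compounds plus 3 SD, set per screening campaign, cut at about 24% in these data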;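 further: plate controls were DMSO alone for no effect and ferristatin control at 100 nM for full effect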
# CSN inh – blocks human CSN-mediated cullin deneddylation | Q92905 | Purified CSN, SCF-Nedd8-OG deneddylation, fluorescence polarization | inhibition, % at 12.5 µM | 360,000 compounds, 0.38% hits | AID 651999;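 active means pattern-corrected inhibition above about 35%, with an unprinted fluorescence ratio check between 0.5 and 1.5, limit read from the data, passing the limit was not always enough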;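 further: 0% = enzyme with substrate and 100% = substrate without enzyme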
# Target sequence (Q92905 whole entry, looked up, one chain of several): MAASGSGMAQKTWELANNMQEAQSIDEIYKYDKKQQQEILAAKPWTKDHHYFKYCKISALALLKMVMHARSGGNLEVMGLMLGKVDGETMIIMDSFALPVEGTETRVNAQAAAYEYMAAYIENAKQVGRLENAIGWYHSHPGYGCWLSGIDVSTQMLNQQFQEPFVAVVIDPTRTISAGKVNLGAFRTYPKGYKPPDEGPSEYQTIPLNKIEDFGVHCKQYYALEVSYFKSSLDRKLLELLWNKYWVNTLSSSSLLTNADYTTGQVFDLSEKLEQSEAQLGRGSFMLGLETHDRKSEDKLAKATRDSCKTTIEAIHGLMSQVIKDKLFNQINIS
#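 assay system = purified human Csn5 enzyme expressed in HEK293T cells | amount = 0.24 nM enzyme | buffer or medium = Tris/NaCl/DTT buffer, pH 7.5 | reagent = 10 nM SCFSkp2-Nedd8OG | compound = one concentration, 12.5 µM, 0.25% DMSO | times = 90 min reaction at room temperature | signal = FP | read-out basis = % inhibition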
# HNF4A DNA FP – change in binding of human HNF4 alpha to DNA; HNF4a-FITC DNA binding, fluorescence polarization, 1 h; 360,000 compounds, 0.3% hits; AID 1224865; activity change, % at 10 µM; in the data active means activity change above about 30%, passing the limit was not always enough
# NR1D1 modulator – modulates human Rev-erb alpha binding to DNA; P20393; Rev-erbα–FITC-DNA binding, fluorescence polarization, 90 min; activity, % at 10 µM; 370,000 compounds, 0.79% hits;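 active means activity above about 14%, limit read from the data; passing the limit was not always enough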;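 further: 0% = DMSO wells with 35 nM protein and 100% = DMSO wells with 750 nM protein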
# TPT1 inh confirm – confirmation of Candida albicans TPT1 inhibitors. shares compounds with TPT1 inh. 2,400 compounds, 74% hits. recombinant caTPT1, fluorescence polarization, RNase T1 coupled. inhibition, % at 5 µM. AID 2149;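 active means inhibition above the primary screen limit, the mean inhibition of all tested compounds plus 3 SD, cut at about 25% in these data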
# RNase T1 counter – counter-screen for TPT1 inhibitors: inhibitors of Aspergillus oryzae RNase T1 | shares compounds with TPT1 inh | RNase T1 cleavage, fluorescence polarization, 1536-well | inhibition, % at 5 µM | 2,400 compounds, 83% hits;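 active means inhibition above the solvent-only control well mean plus 3 SD, limit set per screening run, cut at about 23% in these data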;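 further: plate controls were DMSO wells with enzyme for no effect and wells without RNase T1 for full effect; inhibitors block cleavage so intact labeled substrate keeps polarization high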
# Target sequence (P00651 whole entry, looked up): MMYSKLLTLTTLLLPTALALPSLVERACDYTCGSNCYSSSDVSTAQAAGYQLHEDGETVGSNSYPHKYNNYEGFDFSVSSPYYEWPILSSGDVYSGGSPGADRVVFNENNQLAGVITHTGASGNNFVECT
# The depositor's hits bear a star; . = no result shown. Only some compounds are listed: those with a hit (about 1.7% of all), similar ones and a draw of the others.
SMILES,TPT1 inh,CSN inh,HNF4A DNA FP,NR1D1 modulator,TPT1 inh confirm,RNase T1 counter
COc1ccccc1N1CCN(C(=O)c2ccc3c(c2)NC(=O)C(CSCc2ccccc2C)N3)CC1 (centres undefined),75*,.,.,.,15,26*
COc1cc(/C=C/c2nc3ccccc3c(=O)[nH]2)cc(Cl)c1O,41*,21,40*,-27,71*,74*
Cc1cc(NCCCN(C)C)n2c(nc3ccccc32)c1C#N,3,5,-4,-5,.,.
CSc1nc(-c2ccccc2)nc(SC)c1C(C)=O,26*,-1,2,4,6,14
C[C@H](CO)N1C[C@H](C)[C@H](CN(C)S(=O)(=O)c2cccs2)Oc2ncc(Br)cc2C1=O,.,.,.,0,.,.
COC1=C[C@H](C(=O)NCc2ccc(Br)cc2)C(C)C(c2ccccc2)CC1=O (some centres undefined),.,.,.,12,.,.
C=CCN1C(=O)N/C(=C/c2ccc(N3CCOCC3)o2)C1=O,29*,.,.,-3,105*,113*
CC(C)(C)c1csc(NC(=O)c2cccs2)n1,-1,3,-2,5,.,.
CCC1(CC)NC(=O)N(CC(=O)Nc2sc3c(c2C(N)=O)CCC3)C1=O,28*,41*,3,-21,37*,48*
O=C(CSC1=N/C(=C/c2ccco2)C(=O)N1c1ccc(OC(F)F)cc1)NC1CCS(=O)(=O)C1 (centres undefined),28*,3,24,4,26*,34*
Cn1cccc1/C=C1\SC(=S)N(NC(=O)c2ccccc2)C1=O,89*,34,86*,14,91*,111*
N#C/C(=C\C=C\c1ccccc1)c1nc(-c2ccc3c(c2)OCO3)cs1,37*,3,-19,0,36*,47*
CC(C)=C(C#N)c1nc2ccccc2s1,25*,-4,-1,-2,8,9
CC(NC(=O)C=Cc1ccco1)C(=O)NC(Cc1ccccc1)C(N)=O (centres undefined),.,.,.,-3,.,.
Cc1ccc(/C=C2/NC(=O)N(Cc3ccccc3)C2=O)o1,-5,-3,17,-3,.,.
COc1ccc(/C=C/c2nc3sc4c(c3c(=O)o2)CCC4)cc1,-3,110,191,-3,.,.
O=C(O)CSc1nc2c(c(C(F)(F)F)n1)CCc1ccccc1-2,-2,-6,3,3,.,.
O=C(NC1CCC1)O[C@H]1CC[C@@]23CCCN2C(=O)CCC[C@H]3C1,.,.,.,-2,.,.
COc1ccc(OC)c(S(=O)(=O)N2CCCCC2C(=O)N2CCCN(C)CC2)c1 (centres undefined),.,.,.,0,.,.
CC(=O)NC(=S)c1c(N)n(Cc2ccccc2)c(=O)n(C)c1=O,38*,.,.,.,32*,43*
Cc1csc(Nc2ccc(C(=O)O)cc2)n1,14,4,-3,4,.,.
CC(=O)Nc1ccc(/C=C2\Sc3ccccc3C2=O)cc1,35*,-2,4,-21,41*,46*
CCN=c1scc(-c2ccc3c(c2)NC(=O)CO3)n1N=C1CCCC1,43*,7,23,-5,39*,50*
Cc1ccc(C(=O)NNC(=O)CCCN2C(=O)/C(=C/c3ccccc3Cl)SC2=S)cc1,38*,5,5,2,7,12
COc1cc(OC)c(OC)cc1/C=C/c1cc(C(F)(F)F)[nH]c(=O)n1,73*,13,-4,-5,72*,81*
SMILES,TPT1 inh,CSN inh,HNF4A DNA FP,NR1D1 modulator,TPT1 inh confirm,RNase T1 counter
N#CC1=C(SCC(=O)c2cc3ccccc3oc2=O)NC(=O)C(C#N)C12CCCC2 (centres undefined),49*,12,10,2,30*,39*
COc1ccc(C(=O)/C=C/c2cn(CC(O)CN3CCN(C)CC3)c3ccccc23)cc1OC (centres undefined),50*,55*,48*,7,61*,72*
O=C(N1CCOCC1)N1CC[C@H]2[C@H](CCCN2Cc2ccccc2)C1,.,.,.,4,.,.
CC(=O)CSc1ncnc2sc3c(c12)CCCC3,2,0,1,-5,.,.
COc1ccc(OCCCC(=O)Nc2nc(C)c(C(C)=O)s2)cc1,-1,-5,3,-1,.,.
COC1(OC)N=C(N)C2(C#N)C(c3cccc(Oc4ccccc4)c3)C12C#N (centres undefined),2,-1,0,3,.,.
COC(=O)c1ccc(/C(O)=C(\C#N)c2nc3ccccc3s2)cc1,3,-2,3,-5,.,.
COC(=O)c1ccc(-c2sc3nc(N4CCOCC4)c4c(c3c2N)CCCC4)o1,58*,.,.,-5,57*,68*
COc1ccc(CN2C(=O)[C@]3(NCCc4c3[nH]c3ccc(OC)cc43)c3cc(Br)ccc32)cc1,.,.,.,2,.,.
N#CC1=C(N)SC(N)=C(C#N)C1c1ccc(C(F)(F)F)cc1,20,.,.,.,.,.
CN1CCc2c(sc3nc(NN)n(-c4ccc(Cl)cc4)c(=O)c23)C1,38*,14,19,.,18,24*
COc1cc(/C=C2/C(=N)N3C(=NC2=O)SN=C3S(C)(=O)=O)ccc1OS(=O)(=O)c1ccccc1,28*,.,.,.,16,23*
Cc1ccc(NC(=O)c2ccc(CS(=O)(=O)Cc3ccccc3C)o2)cc1C,.,.,.,-4,.,.
CC(=O)c1cccc(NC(=O)CNC(=O)c2sc3ccccc3c2Cl)c1,29*,5,15,12,45*,57*
CC(=O)N(C)C[C@@H]1OCc2ccccc2-c2c(n(C)c3ccccc23)C(=O)N([C@@H](C)CO)C[C@@H]1C,.,.,.,-1,.,.
Fc1ccc2nc(Nc3nc4c(F)cccc4s3)sc2c1,6,-2,-1,16,.,.
c1ccc(-c2nc(-c3ccco3)n3ccccc23)cc1,28*,13,-21,-12,25*,30*
O=C1CC(=O)N(CCc2ccccc2)C(=O)N1CCc1ccccc1,40*,0,4,1,5,9
COc1ccc(N/C=C2\CCOC2=O)cc1,7,-3,0,-5,.,.
Cc1cc(C)n(/N=C/c2c[nH]c3ccccc23)c(=O)c1C#N,-2,1,0,-21,.,.
Cc1sc(-n2c(C)cc(/C=C3\SC(=S)NC3=O)c2C)c(C#N)c1C,45*,35,67*,6,60*,75*
Cc1ccc2cccc(OC(=O)c3cccnc3Oc3ccccc3)c2n1,.,.,.,-6,.,.
CCOC(=O)c1nn(-c2ccc(Cl)cc2Cl)c(=N)c(C#N)c1C,95*,.,.,.,81*,87*
COC(=O)c1cccc(CSc2nc(-c3ccccc3)c(C#N)c(=O)[nH]2)c1,81*,1,1,5,6,9
O=C(/C=C/c1ccc(N2CCC(c3ccccc3)=N2)cc1)c1ccccc1,115*,.,.,-6,119*,114*
CC(Sc1nnc(Cc2ccccc2)n1C)C(=O)NC1CC1 (centres undefined),.,0,2,2,.,.

# From PubChem
